Source: ChEMBL document CHEMBL5257157, “Biological evaluation of novel amidino substituted coumarin-benzazole hybrids as promising therapeutic agents” (RSC Med Chem, 2023)

Key:
LN-229 = assay: Antiproliferative activity against human LN-229 cells assessed as inhibition of cell growth incubated for 72 hrs by CellTiter96 Aqueous One Solution cell proliferation assay; assay type: functional, cell-based; conditions: LN-229, 72 h
NCI-H460 = assay: Antiproliferative activity against human NCI-H460 cells assessed as inhibition of cell growth incubated for 72 hrs by CellTiter96 Aqueous One Solution cell proliferation assay; assay type: functional, cell-based; conditions: NCI-H460, 72 h
K562 = assay: Antiproliferative activity against human K562 cells assessed as inhibition of cell growth incubated for 72 hrs by CellTiter96 Aqueous One Solution cell proliferation assay; assay type: functional, cell-based; conditions: K562, 72 h
Z-138 = assay: Antiproliferative activity against human Z138 cells assessed as inhibition of cell growth incubated for 72 hrs by CellTiter96 Aqueous One Solution cell proliferation assay; assay type: functional, cell-based; conditions: Z-138, 72 h
HCT-116 = assay: Antiproliferative activity against human HCT-116 cells assessed as inhibition of cell growth incubated for 72 hrs by CellTiter96 Aqueous One Solution cell proliferation assay; assay type: functional, cell-based; conditions: HCT-116, 72 h
HL-60 = assay: Antiproliferative activity against human HL-60 cells assessed as inhibition of cell growth incubated for 72 hrs by CellTiter96 Aqueous One Solution cell proliferation assay; assay type: functional, cell-based; conditions: HL-60, 72 h
[1] = Antiproliferative activity against human DND41 cells assessed as inhibition of cell growth incubated for 72 hrs by CellTiter96 Aqueous One Solution cell proliferation assay; assay type: functional, cell-based; conditions: DND41, 72 h
CAPAN-1 = assay: Antiproliferative activity against human CAPAN-1 cells assessed as inhibition of cell growth incubated for 72 hrs by CellTiter96 Aqueous One Solution cell proliferation assay; assay type: functional, cell-based; conditions: CAPAN-1, 72 h
Zika virus = assay: Antiviral activity against Zika virus Mr776 infected in human Huh-7 cells assessed as inhibition of virus-induced cytopathogenic effect incubated for 3 to 7 days by MTS assay; assay type: functional, organism-based; conditions: Mr776, Huh-7
Yellow fever virus = assay: Antiviral activity against Yellow fever virus 17D infected in human Huh-7 cells assessed as inhibition of virus-induced cytopathogenic effect incubated for 3 to 7 days by MTS assay; assay type: functional, organism-based
Sindbis virus = assay: Antiviral activity against Sindbis virus infected in human Huh-7 cells assessed as inhibition of virus-induced cytopathogenic effect incubated for 3 to 7 days by MTS assay; assay type: functional, organism-based
Human coronavirus 229E = assay: Antiviral activity against HCoV-229E infected in human HEL 299 cells assessed as inhibition of virus-induced cytopathogenic effect incubated for 3 to 7 days by MTS assay; assay type: functional, organism-based
Influenza A virus [2] = assay: Antiviral activity against influenza virus H3N2 infected in dog MDCK cells assessed as inhibition of virus-induced cytopathogenic effect incubated for 3 to 7 days by MTS assay; assay type: functional, organism-based
Influenza A virus [3] = assay: Antiviral activity against influenza virus H1N1 infected in dog MDCK cells assessed as inhibition of virus-induced cytopathogenic effect incubated for 3 to 7 days by MTS assay; assay type: functional, organism-based
Influenza B virus = assay: Antiviral activity against influenza B virus infected in dog MDCK cells assessed as inhibition of virus-induced cytopathogenic effect incubated for 3 to 7 days by MTS assay; assay type: functional, organism-based
[4] = Cytotoxicity against human PBMC cells assessed as reduction in cell viability at 0.006 to 4 uM measured after 72 hrs by CellTiter96 Aqueous One Solution cell proliferation assay; assay type: toxicity, cell-based; conditions: dose 0.006-4 µM
Huh-7 = assay: Cytotoxicity against human Huh-7 cells assessed as inhibition of cell growth incubated for 72 hrs by CellTiter96 Aqueous One Solution cell proliferation assay; assay type: functional
[5] = Drug localization in nucleolus of human HEp-2 cells at 10 uM incubated for 3 hrs by confocal microscopy analysis; assay type: ADME, subcellular; conditions: hep-2, 3 h
How it was run: (§1)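 Compound autofluorescence was imaged by fluorescence microscopy in Hep-2 cells (ATCC CCL-23). Cells were given 10 μM and incubated for 3 hours to allow cellular uptake before imaging. Localization to subcellular compartments was judged from the fluorescence pattern.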

[6] = Antiviral activity against HCoV-NL63 infected in human Huh-7 cells assessed as inhibition of virus-induced cytopathogenic effect incubated for 3 to 7 days by MTS assay; assay type: functional, cell-based; conditions: Human coronavirus NL63, Huh-7
[7] = system: Respiratory syncytial virus; assay: Antiviral activity against RSV infected in human HEL 299 cells assessed as inhibition of virus-induced cytopathogenic effect incubated for 3 to 7 days by MTS assay; assay type: functional, organism-based
[8] = Antioxidant activity assessed as ABTS radical scavenging activity incubated for 5 mins by absorbance based microplate reader analysis; assay type: functional
How it was run: (§2)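 Pure compounds tested in three colorimetric antioxidant assays, each run alongside the reference BHT. […] ABTS: direct reaction with ABTS•+ radical cation, reported as IC50. DPPH: scavenging of the stable DPPH radical by proton or electron donation, reported as IC50. FRAP: reducing power, expressed as mmolFe2+/mmolC.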

[9] = Cytotoxicity against human PBMC cells assessed as reduction in cell viability measured after 72 hrs by CellTiter96 Aqueous One Solution cell proliferation assay; assay type: toxicity, cell-based
How it was run: (§3)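 Normal peripheral blood mononuclear cells from healthy donors were exposed to compound for 72 hours, at concentrations up to a highest dose of 100 μM. Viability is given as a percentage of untreated PBMC control.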

[10] = Antioxidant activity assessed as DPPH radical scavenging activity incubated for 5 mins by absorbance based microplate reader analysis; assay type: functional; how it was run: as §2
[11] = Antioxidant activity assessed as reduction of Fe3+ complex to Fe2+ analogue by measuring mmolFe2+/mmolc by FRAP assay; assay type: functional; how it was run: as §2
[12] = Cytotoxicity against dog MDCK cells assessed as inhibition of cell growth incubated for 72 hrs by CellTiter96 Aqueous One Solution cell proliferation assay; assay type: toxicity, cell-based, Canis lupus familiaris
Human coronavirus OC43 = assay: Antiviral activity against HCoV-OC43 infected in human HEL 299 cells assessed as inhibition of virus-induced cytopathogenic effect incubated for 3 to 7 days by MTS assay; assay type: functional, organism-based; conditions: Betacoronavirus 1, HEL 299
[13] = Drug localization in nuclear membrane of human HEp-2 cells at 10 uM incubated for 3 hrs by confocal microscopy analysis; assay type: ADME, cell membranes; conditions: hep-2, 3 h; how it was run: as §1
[14] = Cytotoxicity against human HEL 299 cells assessed as inhibition of cell growth incubated for 72 hrs by CellTiter96 Aqueous One Solution cell proliferation assay; assay type: toxicity, cell-based
Human alphaherpesvirus 1 = assay: Antiviral activity against HSV-1 KOS infected in human HEL 299 cells assessed as inhibition of virus-induced cytopathogenic effect incubated for 3 to 7 days by MTS assay; assay type: functional, organism-based; conditions: Human alphaherpesvirus 1, KOS
[15] = Cytotoxicity against human PBMC cells assessed as reduction in cell viability at 20 uM measured after 72 hrs by CellTiter96 Aqueous One Solution cell proliferation assay; assay type: toxicity, cell-based; how it was run: as §3
[16] = Drug localization in cytoplasm of human HEp-2 cells at 10 uM incubated for 3 hrs by confocal microscopy analysis; assay type: ADME, subcellular; conditions: hep-2, 3 h; how it was run: as §1

SMILES	IC50 (LN-229)	IC50 (NCI-H460)	IC50 (K562)	IC50 (Z-138)	IC50 (HL-60)	IC50 [1]	IC50 (CAPAN-1)	EC50 (Zika virus)	EC50 (Yellow fever virus)	EC50 (Sindbis virus)	EC50 (Human coronavirus 229E)	EC50 (Influenza A virus [2])	EC50 (Influenza A virus [3])	EC50 (Influenza B virus)	Activity [4]	CC50 (Huh-7)	Drug uptake [5]	EC50 [6]	EC50 [7]	IC50 [8]	other results
COC(=O)Nc1nc2cc(C(=O)c3cccs3)ccc2[nH]1 [NOCODAZOLE]	100 nM	250 nM	70 nM	310 nM	100 nM	470 nM	130 nM														IC50 (HCT-116): 130 nM
CCN(CC)c1ccc2cc(-c3nc4cc(C5=NCCN5)ccc4[nH]3)c(=O)oc2c1.Cl	1400 nM	1800 nM	1900 nM	1500 nM	2100 nM	300 nM	1700 nM	> 100000 nM	> 100000 nM	> 100000 nM	> 100000 nM	> 100000 nM	> 100000 nM	> 100000 nM	> 80%	< 800 nM	Active	> 100000 nM	> 100000 nM	170000 nM	IC50 at 72 h [9]: 1600 nM; IC50 [10]: 140000 nM; Activity [11]: 28.4 mmol/mmol; CC50 at 72 h [12]: < 800 nM; EC50 (Human coronavirus OC43): > 100000 nM; Drug uptake [13]: Active; CC50 at 72 h [14]: 5100 nM; EC50 (Human alphaherpesvirus 1): > 100000 nM; Activity [15]: 60%
CCN(CC)c1ccc2cc(-c3nc4ccc(C5=NCCCN5)cc4s3)c(=O)oc2c1.Cl	1800 nM	> 100000 nM	> 100000 nM	1500 nM	> 100000 nM	1300 nM	2000 nM	> 100000 nM	> 100000 nM	> 100000 nM	33000 nM	> 100000 nM	> 100000 nM	> 100000 nM	> 80%	1800 nM	Active	> 100000 nM	43400 nM	980000 nM	Drug uptake [16]: Active; IC50 at 72 h [9]: 1700 nM; Activity [11]: 3.29 mmol/mmol; CC50 at 72 h [12]: 4200 nM; EC50 (Human coronavirus OC43): 28900 nM; Drug uptake [13]: Active; CC50 at 72 h [14]: > 100000 nM; EC50 (Human alphaherpesvirus 1): 25500 nM
